Results on eight molecules are retold here after ChEMBL document CHEMBL1795239, “MAO inhibitory activity modulation: 3-Phenylcoumarins versus 3-benzoylcoumarins” (Bioorg Med Chem Lett, 2011).

Molecules are shown by their SMILES. pIC50: −log10 of the molar value.

Series [1] deals with T1, Amine oxidase [flavin-containing] A (Homo sapiens, UniProt P21397).
T1 sequence (P21397 whole entry): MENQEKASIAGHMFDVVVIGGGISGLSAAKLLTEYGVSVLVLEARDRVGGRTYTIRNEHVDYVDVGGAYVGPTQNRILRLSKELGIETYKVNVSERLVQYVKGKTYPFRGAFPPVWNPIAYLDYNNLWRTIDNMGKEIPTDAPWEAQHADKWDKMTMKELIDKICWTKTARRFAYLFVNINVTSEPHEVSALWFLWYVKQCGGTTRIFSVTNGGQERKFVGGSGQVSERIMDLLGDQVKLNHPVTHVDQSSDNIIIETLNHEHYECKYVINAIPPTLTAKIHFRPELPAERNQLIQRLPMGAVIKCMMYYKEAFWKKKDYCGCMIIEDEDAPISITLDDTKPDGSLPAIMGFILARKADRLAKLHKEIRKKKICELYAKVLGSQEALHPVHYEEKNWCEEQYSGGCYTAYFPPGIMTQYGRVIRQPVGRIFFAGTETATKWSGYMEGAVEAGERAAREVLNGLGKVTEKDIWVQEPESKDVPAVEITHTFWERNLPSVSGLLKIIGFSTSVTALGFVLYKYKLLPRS
In words: Inhibition of human recombinant MAO-A using p-tyramine substrate at 100 uM by fluorometric method. In outline:
(§1)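 Recombinant human MAO-A or MAO-B expressed in baculovirus-infected BTI insect cells. Enzyme amounts set so both isoforms give the same rate, 165 pmol p-tyramine/min. Assay run in 0.05 M sodium phosphate pH 7.4 at 37 °C with compounds at several concentrations, 200 Amplex Red, 1 U/mL horseradish peroxidase and 1 mM p-tyramine. Resorufin fluorescence (ex 545/em 590 nm) read over a linear 15 min window. Vehicle controls run alongside.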

The target of series [2] is T2, Amine oxidase [flavin-containing] B (Homo sapiens, UniProt P27338).
T2 sequence (P27338 whole entry): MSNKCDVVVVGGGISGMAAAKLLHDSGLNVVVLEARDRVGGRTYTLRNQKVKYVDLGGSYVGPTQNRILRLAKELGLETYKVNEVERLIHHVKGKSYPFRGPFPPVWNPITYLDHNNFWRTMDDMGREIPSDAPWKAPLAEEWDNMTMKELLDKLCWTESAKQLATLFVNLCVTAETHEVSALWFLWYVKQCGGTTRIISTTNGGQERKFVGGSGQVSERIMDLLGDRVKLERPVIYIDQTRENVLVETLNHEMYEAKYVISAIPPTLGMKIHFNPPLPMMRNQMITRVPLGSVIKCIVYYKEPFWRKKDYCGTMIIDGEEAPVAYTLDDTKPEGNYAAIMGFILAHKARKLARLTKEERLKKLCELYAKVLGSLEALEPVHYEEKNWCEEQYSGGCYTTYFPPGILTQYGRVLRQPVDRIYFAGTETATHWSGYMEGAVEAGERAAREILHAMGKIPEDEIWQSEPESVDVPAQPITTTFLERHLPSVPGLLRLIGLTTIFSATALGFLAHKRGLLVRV
In words: Inhibition of human recombinant MAO-B using p-tyramine substrate by fluorometric method.

The species named for the next series is Homo sapiens. In words: Selectivity index, ratio of IC50 for human recombinant MAO-A to human recombinant MAO-B. In outline: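 MAO-B selectivity index is IC50(MAO-A)/IC50(MAO-B). Both IC50s come from the fluorimetric Amplex Red/peroxidase assay with 1 mM p-tyramine, using recombinant hMAO-A and hMAO-B from baculovirus-infected insect cells.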
Series [3] deals with T1, Amine oxidase [flavin-containing] A. In words: Inhibition of human recombinant MAO-A using p-tyramine substrate by fluorometric method.
In series [4] the target is T2, Amine oxidase [flavin-containing] B. The series can be described thus: Inhibition of human recombinant MAO-B using p-tyramine substrate at 100 uM by fluorometric method. As to conditions: for inhibition (INH): 100 µM; call rule not given here. In outline: as §1

Usually pIC50 stands for the IC50 on a negative log10 scale, so that one unit is a factor of ten. For `COc1ccc(-c2cc3cc(Br)cc(OC)c3oc2=O)cc1`, the “inhibition (INH)” value in series [1] is reported as “Not Active”. Besides, in series [2], the pIC50 was 8.87. In addition, the Ratio IC50 in the series listed under Homo sapiens is over 74100.

The term inhibition denotes how much of the control response was suppressed. `O=C(c1ccc(O)cc1)c1cc2cc(Br)cc(O)c2oc1=O`: the negative-log IC50 (pIC50) in series [3] is 4.72. Moreover, the inhibition at 100 µM in series [4] came out at 45%. Besides, the Ratio IC50 in the series filed under Homo sapiens was determined as 0.19.

`O=c1oc2c(O)cc(Br)cc2cc1-c1ccc(O)cc1`: the negative logarithm of the IC50 (pIC50) was 4.68 in series [3] and 4.77 in series [2]. Further, the Ratio IC50 in the series listed under Homo sapiens stood at 1.2.

Regarding `O=c1oc2c(O)cc(Br)cc2cc1-c1ccccc1`, in series [1], the “inhibition (INH)” value was “Not Active”. Also, the pIC50 in series [2] was 4.51. For the same molecule, the Ratio IC50 in the series filed under Homo sapiens is over 3.2.

In the case of `COc1ccc(C(=O)c2cc3cc(Br)cc(OC)c3oc2=O)cc1`, the “inhibition (INH)” value in series [1] and in series [4] was “Not Active” throughout.

In the case of `COc1cc(Br)cc2cc(C(=O)c3ccccc3)c(=O)oc12`, the “inhibition (INH)” value in series [1] and in series [4] was “Not Active” throughout.

`O=C(c1ccccc1)c1cc2cc(Br)cc(O)c2oc1=O`: the pIC50 in series [3] was 4.33; in series [2], 4.13. In addition, in the series filed under Homo sapiens, the Ratio IC50 amounted to 0.63.

Consider `COc1cc(Br)cc2cc(-c3ccccc3)c(=O)oc12`, for which the “inhibition (INH)” value in series [1] was “Not Active”. Further, in series [2], the negative logarithm of the IC50 (pIC50) was 7.08. Besides, the Ratio IC50 in the series filed under Homo sapiens is over 1200.
